Reference: PubChem BioAssay AID449754 (Broad Institute, 2010)
Results filed as inconclusive are left out. The source made the active and inactive calls.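 The calls were made as follows: active = compounds whose fitted caspase activation AC50 is no more than tenfold above the top tested dose; inconclusive = flat fit with 30 to 70% activity, or a failed fit; inactive = the rest.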

These compounds were tested on MEF Bax/Bak KO A1-BIM, caspase-Glo luminescence, 3 h (assay: caspase activation in Bax/Bak-deficient MEFs, dose response, counter-screen for A1 inhibitor project, cell-based, Bax-Bak knockout MEF, A1-2A-BIM, luminescence (AID 449754);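 also: counterscreen where caspase activation signals off-target toxicity not A1 inhibition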).
Procedure, shortened: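 Signal – CaspaseGlo luminescence · Assay system – A1-2A-BIM MEFs lacking Bax and Bak · Quantity – 2500 cells/well · Compound – 100 nL pinned compound per well · Times – 37 °C compound 3 h, cooling 30 min, reagent 1 h · Buffer or medium – RPMI-1640, 10% FBS · Read-out basis – caspase activity from luminescent signal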

Structure (SMILES)	AC50
CCS(=O)(=O)c1ncc(Cl)c(C(=O)Nc2ccc(S(=O)(=O)N3CCC(C)CC3)cc2)n1	> 35 µM (inactive)
C=CC(=O)Nc1ccc(CN2C(=O)N(c3c(Cl)c(OC)cc(OC)c3Cl)Cc3cnc(NCCCCN(CC)CC)nc32)cc1	> 35 µM (inactive)
O=C1/C(=C/c2ccc(N3CCOCC3)o2)SC(=Nc2ccccc2)N1CCc1c[nH]c2ccccc12	6.82 µM
Cc1nc(SCc2nc3c([N+](=O)[O-])cccc3[nH]2)c2oc3ccccc3c2n1	> 35 µM (inactive)
N#Cc1c(C(F)(F)F)cc(-c2ccccc2)nc1SCC(=O)Nc1sc2c(c1C#N)CCC2	> 35 µM (inactive)
Cc1ccc(-c2nc(NC(=O)c3nn(C)cc3[N+](=O)[O-])sc2C)cc1	6.29 µM
CCc1nn(-c2cc(Oc3cccc4ccccc34)nc(-c3ccccc3)n2)c(N)c1C#N	> 35 µM (inactive)
CCN(C(=O)CCN1C(=O)c2ccccc2S1(=O)=O)c1ccccc1	> 35 µM (inactive)
COc1cc(NC(=O)c2ccc(Cl)cc2Cl)ccc1-c1cc2ccccc2oc1=O	> 35 µM (inactive)
O=C(N/C=N/OCc1ccc(Cl)cc1Cl)NOCc1ncc(C(F)(F)F)cc1Cl	> 35 µM (inactive)
CCOC(=O)C1=C(c2ccccc2)O/C(=C(/C#N)C(F)(F)F)S1	> 35 µM (inactive)
CC(C)c1cccc(-c2ccc3c(c2)S(=O)(=O)c2cccc(C(=O)NC4CCCC4)c2C3=O)c1	> 35 µM (inactive)
COc1cc(NC(=O)c2cccc(C)c2)ccc1NC(=O)c1cc2ccccc2o1	> 35 µM (inactive)
CCCCNC(=S)N/N=C/c1ccc(OCC(=O)Nc2c(C)cc(C)cc2C)c(OC)c1	> 35 µM (inactive)
O=C(Nc1ccc(Cl)cc1Cl)c1cccc(N2C(=O)C=CC2=O)c1	> 35 µM (inactive)
Cc1cc(=O)[nH]c(SCC(=O)Nc2ccc(Br)cc2)c1C#N	> 35 µM (inactive)
COc1ccc(-c2nc(NC(=O)c3n[nH]c(=O)c4ccccc34)sc2C)cc1	> 35 µM (inactive)
CCOC(=O)c1c(C)oc2c1c(CN1CCN(C(=O)OCC)CC1)c(O)c1ccccc12	13 µM
O=C(NCCc1ccccc1)C(c1cccs1)N(C(=O)CCl)c1ccc(Cl)cc1 (configuration not stated)	6.03 µM
N#C/C(=C\c1ccc(OCc2ccccc2)cc1)C(=O)Nc1nc2c(s1)CCN(Cc1ccccc1)C2	> 35 µM (inactive)
COc1cc(NC(=O)c2cccs2)ccc1NC(=O)c1cc2ccccc2o1	> 35 µM (inactive)
COc1ccc(OC)c(NC(=O)c2cc(-c3cc(C)ccc3O)n[nH]2)c1	> 35 µM (inactive)

Structure (SMILES)	AC50
O=C(NCc1ccccc1Cl)c1cccc2c1C(=O)c1ccc(-c3ccc(OC(F)(F)F)cc3)cc1S2(=O)=O	> 35 µM (inactive)
c1ccc(-c2sc3ccccc3c2-c2ccc(OCCN3CCCC3)cc2)cc1	33 µM
O=C(CCl)N=c1sccn1Cc1ccccc1Cl	> 35 µM (inactive)
O=C(Nc1ccc2oc(-c3ccccc3)nc2c1)c1ccccc1F	> 35 µM (inactive)
COc1ccc(NC(=O)C(=O)N/N=C\c2ccc(CNC(=O)C(=O)Nc3ccc(C)c(C)c3)o2)c(OC)c1	32 µM
CCSc1nnc(NC(=O)c2nc(S(=O)(=O)Cc3ccc(F)cc3)ncc2Cl)s1	> 35 µM (inactive)
COc1ccc(-c2ccc3c(c2)S(=O)(=O)c2cccc(C(=O)NC[C@@H]4CCCO4)c2C3=O)cc1OC	> 35 µM (inactive)
COc1ccccc1C(=O)Nc1ccnn1C1CCN(Cc2cn(C)c3ccccc23)CC1	> 35 µM (inactive)
COc1ccc(Oc2cc(NC(=O)c3nn(C)cc3[N+](=O)[O-])cc([N+](=O)[O-])c2)cc1	> 35 µM (inactive)
Cc1cc(C)cc(NC(=O)/C(C#N)=C/c2cn(CC(=O)NCc3ccco3)c3ccccc23)c1	6.71 µM
CCOc1cc(/C=N/Nc2cc(C)nc(-n3nc(C)cc3C)n2)ccc1O	> 35 µM (inactive)
COc1ccccc1-c1cn[nH]c1-c1ccc(OCc2ccccc2)cc1O	> 35 µM (inactive)
CCOCCCNC(=O)c1ccc2c(c1)N=C(CC)c1cc(Br)ccc1S2	> 35 µM (inactive)
CCOC(=O)C(C(=O)OCC)c1cc(Br)c2noc3c2c1C(=O)c1ccccc1-3	> 35 µM (inactive)
CC(C)(C)[C@H](N)C(=O)N[C@H]1CCC2C3CC=C4C[C@@H](O)CC[C@]4(C)C3CC[C@@]21C (some centres not stated)	> 35 µM (inactive)
Cc1ccc(NC(=O)c2ccc(NCC3CCCO3)c([N+](=O)[O-])c2)cc1Cl (configuration not stated)	> 35 µM (inactive)
CC(C)(C)c1ccc(C(=O)Nc2ccc(O)c3c(=O)cc(-c4cccc(Cl)c4)oc23)cc1	> 35 µM (inactive)
COc1ccc(-c2oc(=O)c3cc(OC)c(OC)cc3c2/C=C/c2cccc([N+](=O)[O-])c2)cc1	> 35 µM (inactive)
O=C(Nc1ccc2oc(-c3cccc(F)c3)nc2c1)c1ccccc1F	> 35 µM (inactive)
Cc1ccc(C#N)c(SCC(=O)Nc2nccs2)n1	> 35 µM (inactive)
CC[C@H]1CN2CCc3cc(OC)c(OC)cc3[C@@H]2C[C@@H]1C[C@H]1NCCc2cc(OC)c(OC)cc21	> 35 µM (inactive)
Cc1ccc(NC(=O)c2ccc(N/N=C/c3cccc(O)c3)c([N+](=O)[O-])c2)cc1	27.3 µM

Structure (SMILES)	AC50
COC(=O)Cc1csc(/N=C/c2c(O)n(-c3cccc(C(F)(F)F)c3)c(=O)c3ccccc23)n1	28 µM
Cc1ccc(NC(=S)NC(NC(=O)Cc2cccc3ccccc23)C(Cl)(Cl)Cl)cc1 (configuration not stated)	22.9 µM
Cc1ccc(-c2nc(NC(=O)c3nn(C)cc3[N+](=O)[O-])sc2C)cc1C	16.2 µM
O=C(COc1ccc(/C=N/NC(=O)c2cc3ccccc3o2)cc1Cl)Nc1ccccc1	9.03 µM
COc1cc2ncnc(NCc3ccc(F)cc3)c2cc1OC	> 35 µM (inactive)
COc1ccc(-c2ccc3c(c2)S(=O)(=O)c2cccc(C(=O)NCCOc4ccccc4)c2C3=O)cc1OC	> 35 µM (inactive)
O=[N+]([O-])/C=C/c1cn(Cc2ccc(Cl)cc2)c2ccccc12	20.7 µM
CC1=NNC(=O)/C1=C\c1cn(-c2ccccc2)nc1-c1ccccc1	11 µM
COc1ccc(NC(=O)CSc2nc3ccc(Nc4nc(N5CCOCC5)nc(N5CCOCC5)n4)cc3s2)cc1	> 35 µM (inactive)
Cc1ccc(NC(=O)CSc2nc3nc(C)c(Br)cc3[nH]2)cc1F	> 35 µM (inactive)
CC1CCc2c(sc3nc(C(C)(C)C)nc(N4CCN(C(=O)CCl)CC4)c23)C1 (configuration not stated)	12.3 µM
CC(=O)OC(C)(C)/C=C/C(=O)[C@](C)(O)C1[C@H](O)C[C@@]2(C)C3CC=C4C(C[C@H](O)C(=O)C4(C)C)[C@]3(C)C(=O)C[C@]12C (some centres not stated)	> 35 µM (inactive)
Cc1cccc(CS(=O)(=O)c2ncc(Cl)c(C(=O)Nc3nnc(C(C)C)s3)n2)c1	> 35 µM (inactive)
CCn1c(Cl)c(C=O)s/c1=N\S(=O)(=O)c1ccccc1	> 35 µM (inactive)
CCCc1ccc(OCc2ccc(C(=O)N/N=C/c3cccc([N+](=O)[O-])c3)o2)c(OC)c1	26.3 µM
CN(C)C/C=C(\c1ccc(Br)cc1)c1cccnc1	> 35 µM (inactive)
O=C(Nc1ccc([N+](=O)[O-])cc1)C(Cc1ccccc1)N1C(=O)c2cccc3cccc(c23)C1=O (configuration not stated)	> 35 µM (inactive)
Cc1cc(C(=O)CCl)c(C)n1CCc1ccc(Cl)cc1	> 35 µM (inactive)
Cc1ccc(NC(=O)c2cc(N3C(=O)C=CC3=O)ccc2N2CCOCC2)cc1Cl	> 35 µM (inactive)
CC(=O)Nc1ccc(NC(=O)C(C)OC(=O)/C=C/c2cn(-c3ccccc3)nc2-c2cccnc2)cc1 (configuration not stated)	18.4 µM
CC(C)(C)C1CCc2onc(C(=O)Nc3cccc(O)c3)c2C1 (configuration not stated)	> 35 µM (inactive)
O=C1C2C3C=CC(CO)(O3)C2C(=O)N1c1ccc(-c2ccccc2)cc1 (configuration not stated)	> 35 µM (inactive)

Structure (SMILES)	AC50
Cn1c(=NC(=O)CCl)sc2ccccc21	> 35 µM (inactive)
COc1cc(CN2CCN(c3cc(C)ccc3C)CC2)ccc1O	> 35 µM (inactive)
CC(C)c1cccc(-c2ccc3c(c2)S(=O)(=O)c2cccc(C(=O)NCc4ccccc4Cl)c2C3=O)c1	> 35 µM (inactive)
Cc1ccc2c(c1)C(=O)C(=O)N2Cc1ccc(Br)cc1	> 35 µM (inactive)
COc1cc(NC(=O)c2ccccc2F)ccc1NC(=O)c1cc2ccccc2o1	> 35 µM (inactive)
Cc1cccc(Nc2nc(N)c([N+](=O)[O-])c(N3CCCC(C)C3)n2)c1 (configuration not stated)	> 35 µM (inactive)
Cc1cccc(C)c1NC(=O)C(Cl)C(=O)c1ccccc1 (configuration not stated)	> 35 µM (inactive)
Cc1cccc(NC(=O)CSc2nc(C)c(CC(=O)c3ccc(Br)cc3)c(C)c2C#N)c1C	> 35 µM (inactive)
COc1ccc(C2Nc3ccc4ccccc4c3-c3c2c(=O)oc2ccccc32)cc1 (configuration not stated)	18.7 µM
CCn1c(SCC(=O)c2ccccc2)nnc1-c1cc2cc(Br)ccc2o1	> 35 µM (inactive)
COc1cc(/C=C(/C#N)c2nc3ccccc3[nH]2)ccc1OCC(=O)Nc1ccccc1C(C)C	> 35 µM (inactive)
O=C(Oc1cccc(/C=N/Nc2nc(Nc3ccccc3)nc(N3CCOCC3)n2)c1)c1ccco1	> 35 µM (inactive)
CCc1nnc(NC(=O)CSc2nc(-c3ccccc3)cc(-c3ccc(F)cc3)c2C#N)s1	35.8 µM
CCOc1ccc(N2C(=O)/C(=C\c3ccc(O)c(OC)c3)S(=O)(=O)C2c2cccc([N+](=O)[O-])c2)cc1 (configuration not stated)	> 35 µM (inactive)
CC(C)(C)c1ccc2c(c1)OC(C(=O)N/N=C\c1ccc[nH]1)CO2 (configuration not stated)	> 35 µM (inactive)
Cc1c(CCOC(=O)c2ccc(N3CCOCC3)c([N+](=O)[O-])c2)sc[n+]1CC#N	> 35 µM (inactive)
Cc1cc(NC(=O)CSc2nc3cc(Cl)ccc3c(=O)n2Cc2ccco2)no1	> 35 µM (inactive)
C=C1/C=C(\C)[C@](C)(O)C[C@H](O)CC(=O)[C@H](O)[C@@H](O)[C@H](C)C[C@H](C)OC(=O)/C(C)=C/CC/C=C/[C@@H]2O[C@H]2C[C@H](C)C1	> 35 µM (inactive)
O=C(Nc1ccc([N+](=O)[O-])cc1)c1nc[nH]c1C(=O)NC1CCCCC1	> 35 µM (inactive)
CCOC(=O)N1C(=O)[C@@](c2ccc(Cl)cc2)(C(C)C)N1C(=O)OCC	35.1 µM
COCc1cc(C)nc(SCC(=O)Nc2nc(C)cs2)c1C#N	> 35 µM (inactive)
